# Experimental data reported in PubChem BioAssay AID1943 (The Scripps Research Institute Molecular Screening Center, 2009).
# Among all 1,600 compounds or so, about 500 (31%) were called active. A selection follows. Unmarked numbers belong to inactive results.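 How the source made its calls: active means inhibition above the mean of all tested compounds plus 3 SD, cutoff set per campaign (cut at about 36% in these data); inactive means the rest.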
# Test system: Hepatitis C virus NS3 helicase
# Assay: HCV NS3 helicase inhibitors, retest, confirmation, biochemical, Cy5 molecular beacon fluorescence, triplicate (AID 1943)
# Settings: NS3 helicase DNA unwinding, at 10.9 µM, hits give high values
# How it was run: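 Material: HCV NS3 helicase; Also added: Quenchable beacon DNA duplex and ATP; Compound: single nominal final dose of 10.9 µM, DMSO vehicle; Timing: 0 and 60 min reads at 25 °C; Technique: Cy5 fluorescence quenching by beacon hairpin; Benchmarks: DMSO and thioflavine S wells; Replicates: each compound tested in triplicate.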
row,SMILES,inhibition
1,Fc1ccc(-c2ccc(-c3nn4c(-c5ccco5)nnc4s3)o2)cc1,12%
2,CC1=NN(c2ccc(Cl)c(C(=O)O)c2)C(=O)/C1=C/c1ccc(-c2ccccc2[N+](=O)[O-])o1,73.3% (active)
3,Cc1ccc(S(=O)(=O)N/N=C\c2cc3c(cc2[N+](=O)[O-])OCO3)cc1,-12%
4,CCSc1nsc(NC(=O)Nc2cccc(C(C)=O)c2)n1,-4.64%
5,Cc1ccc(C)c(-n2c(SCC(=O)O)nc3sc4c(c3c2=O)CCCC4)c1,22.2%
6,Brc1ccccc1C1Nc2cccc3cccc(c23)N1,-7.38%
7,O=C(N/N=C/c1ccc([N+](=O)[O-])o1)c1cn(-c2ccccc2)nc1-c1ccc(F)cc1,-4.3%
8,CN(C)c1ccc(N/C=C/C(=O)C(F)(F)F)cc1,2.03%
9,CCOc1ccc(C2C3=C(CCCC3=O)N(CC(=O)O)C3=C2C(=O)CCC3)cc1,-13.6%
10,Cc1ccc(/C=C/C(=O)Nc2ccc([N+](=O)[O-])c(NC(=O)/C=C/c3ccc(C)o3)c2)o1,62.1% (active)
11,COc1ccc(OCC(=O)Nc2nnc(-c3ccco3)s2)cc1,-10.9%
12,CCOC(=O)c1ccccc1N1C(=O)C2Sc3[nH]c(=O)sc3C(/C=C/c3ccccc3)C2C1=O (centres undefined),44.1% (active)
13,Cc1cc(C)c2nc(-c3ccco3)cc(C(=O)O)c2c1,79.1% (active)
14,Cc1nn2c(c1-c1ccccc1)N=C(c1ccco1)CC2c1ccccc1 (centres undefined),-12.4%
15,O=C(c1cccc(-n2cccc2)c1)N1CCN(S(=O)(=O)c2ccc(F)cc2)CC1,-4.73%
16,COc1ccc(NC(=O)CSc2ccc(-c3ccco3)nn2)c(OC)c1,-10.9%
17,Cc1ccccc1Nc1nnc(SCC(=O)c2cc3ccccc3o2)s1,-10.8%
18,CC(=O)Nc1ccc(Nc2c3ccccc3nc3ccccc23)cc1,2.42%
19,CSc1c(SCc2ccccc2)cnn(Cc2ccccc2)c1=O,-8.85%
20,O=C1C=CC(=O)N1c1ccc(N2CCCCC2)cc1,-18.6%
21,c1ccc(CSc2nnc(-c3ccco3)c(-c3ccco3)n2)cc1,67% (active)
22,Cc1ccc(OCC(=O)c2cc(C)n(Cc3ccco3)c2C)c([N+](=O)[O-])n1,-9.23%
23,Clc1ccccc1CSc1nnc(-c2ccco2)c(-c2ccco2)n1,72% (active)
24,O=[N+]([O-])c1cc(Cl)cc(/C=N/NC(=S)Nc2cc(S(=O)(=O)N3CCOCC3)ccc2Cl)c1O,94.9% (active)
25,COc1ccc(/C=C/C(=O)c2cc(Br)ccc(=O)c2O)cc1,82.1% (active)

row,SMILES,inhibition
1,Cc1ccc(C2Nc3cccc4cccc(c34)N2)cc1,-28.1%
2,CCN(CC)CCOc1ccc2c(c1)C(=NNC(=O)c1ccccn1)c1cc(OCCN(CC)CC)ccc1-2,37.9% (active)
3,CC(C)c1ccc(C2C(C(=O)c3ccco3)=C(O)C(=O)N2CC2CCCO2)cc1 (centres undefined),-11.7%
4,Cc1ccc(SC(CC(=O)c2ccc(C(C)(C)C)cc2)C(=O)O)cc1 (centres undefined),74.6% (active)
5,N#C/C=C(/c1ccc(F)cc1)N1CCOCC1,-4.32%
6,O=C1N/C(=C/c2cccn2-c2ccccc2)C(=O)N1c1cccc(Cl)c1,6.32%
7,Cc1ccc(C2=N/C(=C\c3ccc(OS(=O)(=O)c4ccc(C)cc4)cc3)C(=O)O2)cc1,27.4%
8,Cc1ccc(S(=O)(=O)NCCC(c2ccccc2)c2ccccc2)cc1C(=O)O,55.2% (active)
9,COc1cc(/C=C2/C(=O)NN(c3cccc(Cl)c3)C2=O)cc(Br)c1O,57.7% (active)
10,COc1ccc(/C=C2\SC(=S)N(CCC(=O)Nc3cccc(C(=O)O)c3)C2=O)cc1OC,52.9% (active)
11,COc1ccc(/C=C(\NC(=O)c2ccc(OCC(C)C)cc2)C(=O)OCc2ccco2)cc1,11.2%
12,COc1ccccc1N1CCN(C(=O)CCS(=O)(=O)c2ccc3c(c2)NC(=O)C(C)S3)CC1 (centres undefined),-19.2%
13,COc1cc(C2C(C(=O)c3ccco3)=C(O)C(=O)N2c2cc(C)on2)ccc1OCc1ccccc1 (centres undefined),110% (active)
14,CS/C(=C\C(=O)c1ccco1)Nc1ccccc1Cl,-6.86%
15,COC(=O)COc1ccc2c(c1C)O/C(=C\c1ccco1)C2=O,-7.55%
16,O=C(CCl)NNc1cccc(Cl)n1,-2.17%
17,CC(Oc1ccccc1)C(=O)Nc1oc(-c2ccco2)c(-c2ccco2)c1C#N (centres undefined),61.5% (active)
18,O=C1NN(c2ccccc2)C(=O)/C1=C/c1ccc(-c2cccc(C(=O)O)c2)o1,54.1% (active)
19,CC(C)c1ccc(Nc2nnc(SCC(=O)c3nnc(-c4ccccc4)o3)s2)cc1,89.1% (active)
20,COc1cccc(C(=O)CC(=O)C(=O)Nc2ccc([N+](=O)[O-])cc2C)c1,16.8%
21,CCOC(=O)C1=C(O)/C(=C/c2cc(C)n(-c3ccccc3)c2C)N=C1C,-7.36%
22,CC(=O)C1=C(O)C(=O)N(c2ccc(Br)cc2)C1c1ccc([N+](=O)[O-])cc1 (centres undefined),46.5% (active)
23,CC(=O)Oc1cccc(N2C(=O)CC(Nc3ccc(N4CCOCC4)cc3)C2=O)c1 (centres undefined),-24.2%
24,CNS(=O)(=O)c1cccc(C(=O)NC2CCCc3ccccc32)c1 (centres undefined),-10.8%
25,Cc1[nH]n(C(N)=S)c(=O)c1N=Nc1ccc(Cl)cc1Cl,10.9%

row,SMILES,inhibition
1,Cc1ccc(-c2nn(-c3ccccc3)cc2/C=C2\SC(=S)N(CCCCCC(=O)O)C2=O)o1,84.6% (active)
2,S=C(NCCc1ccccc1)N1CCCCC1,-9.72%
3,COCCNC(=O)Nc1ccc2nc(-c3ccco3)c(-c3ccco3)nc2c1,43.5% (active)
4,CCC1C/C(=C/c2cccs2)C(=O)/C(=C/c2cccs2)C1 (centres undefined),-12.8%
5,Nc1ccc2nc3c(=O)[nH]c(=S)[nH]c3nc2c1,2.58%
6,COc1ccccc1C1/C(=C(/O)c2ccc(OC(C)C)cc2)C(=O)C(=O)N1c1cc(C)on1 (centres undefined),-6.81%
7,CCOC(=O)c1c(-c2ccccc2)oc2cc(Br)c(O)c(C=O)c12,36.3% (active)
8,O=C(CCCN1C(=O)/C(=C\c2ccco2)SC1=S)Nc1cccc2ccccc12,73.3% (active)
9,Cc1occc1C(=O)N/N=C/c1ccc(-c2cccc([N+](=O)[O-])c2)o1,-10.4%
10,COc1cc(C2CC(=O)N3CN(Cc4ccccc4)CSC3=C2C#N)ccc1OCc1ccccc1 (centres undefined),25%
11,Cc1cc(O)c(C(=O)/C=C/c2c(F)c(F)c(F)c(F)c2F)c(=O)o1,69.6% (active)
12,O=c1[nH]c(/C=C\c2cccc(C(F)(F)F)c2)nc(O)c1[N+](=O)[O-],-7.2%
13,NS(=O)(=O)c1ccc(-c2ccc(/C=C3\SC(=O)NC3=O)o2)cc1,-18.5%
14,COc1cccc(CNC(=O)c2nnn(CC(=O)Nc3cc(Cl)ccc3C)c2N)c1,3.98%
15,O=C(N/N=C/c1ccco1)c1csc2c1CCCC2,-9.79%
16,O=c1c2c(-c3ccccc3)ccnc2[nH]n1-c1ccccc1,-13.5%
17,CCOc1ccc(C(C(=O)NCCOC)N(CCOC)C(=O)CCC(=O)Nc2ccccn2)cc1 (centres undefined),-12.9%
18,CCOC(=O)c1nnn(-c2nc(OC)nc(N(C)C)n2)c1-c1ccccc1,-9.79%
19,Cc1ccc(C(=O)O)cc1-c1ccc(/C=C2\SC(=O)N(CC(=O)Nc3ccc4c(c3)OCO4)C2=O)o1,63.1% (active)
20,Cc1cccc(NC(=O)c2sc3nc4c(c(-c5ccco5)c3c2N)CCC4)c1,-20.1%
21,Cc1ccc(C(CC(=O)O)Nc2nc(N3CCCCC3)nc(N3CCCCC3)n2)cc1 (centres undefined),79% (active)
22,COc1ccc(C)cc1-n1nnnc1SCC(=O)c1cc(C)n(Cc2ccco2)c1C,6.51%
23,CS(=O)(=O)c1ccc2c(c1)SC1=NC(=O)/C(=C/c3ccco3)C(=N)N12,22.5%
24,O=c1nc2s/c(=C\c3ccco3)c(=O)n2nc1Cc1ccccc1,-17.8%
